Only some compounds are listed: those with a hit (about 7.2% of all), similar ones and a draw of the others.
E coli WT exp – blocks growth of wild type E. coli BW25113; growth inhibition, % at 100 µM; OD600 absorbance; actives 0.15% (n = 98,000);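 active = growth inhibition above about 50% at one test dose, limit read from the data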;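 also: growth measured after 20 h incubation at 37 °C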
PostGolgi yeast – growth inhibition of a yeast mutant, post-Golgi transport screen. post-Golgi transport phenotypic cell assay. inhibition, % at 10 µM. actives 0.9% (n = 98,000). AID 739;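 also: yeast cells grown in 1536-well plates; yeast grown about 18 h at 30C before absorbance read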
PostGolgi ctrl – inhibits growth of the yeast control strain; efflux-deficient yeast background strain, growth absorbance A615, 16 h; inhibition, % at 10 µM; actives 5% (n = 98,000)
PLAP activator – human PLAP activation; P05187; purified PLAP enzyme, luminescent substrate read-out; hits give high values; activation fold at 20 µM; actives 1.2% (n = 96,000); AID 696; in the data active = activation fold above about 2
Target sequence (P05187 whole entry, looked up): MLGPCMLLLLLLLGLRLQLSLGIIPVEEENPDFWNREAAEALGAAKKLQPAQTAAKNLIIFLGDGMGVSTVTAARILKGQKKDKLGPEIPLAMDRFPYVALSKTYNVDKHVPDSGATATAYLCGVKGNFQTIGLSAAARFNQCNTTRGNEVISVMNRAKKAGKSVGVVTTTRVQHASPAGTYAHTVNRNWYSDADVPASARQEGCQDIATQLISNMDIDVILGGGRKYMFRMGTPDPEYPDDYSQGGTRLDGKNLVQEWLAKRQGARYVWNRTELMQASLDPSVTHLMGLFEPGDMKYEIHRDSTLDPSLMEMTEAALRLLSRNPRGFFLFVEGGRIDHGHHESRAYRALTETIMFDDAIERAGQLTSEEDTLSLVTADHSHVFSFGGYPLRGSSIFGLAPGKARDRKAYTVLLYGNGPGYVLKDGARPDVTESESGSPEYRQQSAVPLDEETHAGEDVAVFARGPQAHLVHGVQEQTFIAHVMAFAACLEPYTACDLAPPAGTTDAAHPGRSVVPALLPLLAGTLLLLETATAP
tolC growth inh – E. coli tolC mutant growth inhibition. E. coli BW25113 tolC mutant growth, OD615. growth inhibition, % at 10 µM (by protocol). actives 2.2% (n = 65,000). AID 573;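 active = growth inhibition at or above a cutoff equal to the mean over every tested compound plus 3 SD, cut at about 60% in these data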;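 also: growth measured after 20 h incubation at 37 °C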
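Material: E. coli BW25113 ΔtolC::kan, tolC deletion mutant strain. Measure: percent growth inhibition. Schedule: 37 °C, 20 h exposure. Doses: single-point testing at 10 µM. Signal: A615 absorbance measurement. Buffer or medium: kanamycin-containing LB broth (50 µg/mL).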
* marks the source's active call; other numbers are inactive results; · = not tested or not shown. Rule as the data show it, unless noted: active = inhibition above about 30%; inactive = the rest.

SMILES	E coli WT exp	PostGolgi yeast	PostGolgi ctrl	PLAP activator	tolC growth inh
Cc1ccc(C)n1-c1ccc(C(=O)NCC2CCCO2)cc1 (centres undefined)	-1	-3	-3	1.6	-13
CCC(C(=O)Nc1ccccc1OC)n1c(C(=O)OC)cc2ccsc21 (centres undefined)	-21	5	19	1	71*
CCOc1ccc(NC(=O)c2ccccc2OCC(=O)c2ccccc2)cc1	-1	3	23	1.6	·
COc1cccc(C2CC(c3ccc(Cl)cc3)n3nc(N)nc3N2)c1 (centres undefined)	5	-4	7	1	-1
CCCS(=O)(=O)c1c(S(=O)(=O)CCC)c2cnccn2c1C(=O)c1ccc(Cl)cc1	-4	8	7	1.6	·
COc1cc(OC)cc(-c2nnc(SCC(=O)N3CCCC3)o2)c1	7	5	35*	0.8	8
Cc1ccc(NS(=O)(=O)c2ccc(OCC(=O)N3CCOCC3)cc2)cc1	7	2	33*	1.3	·
Cc1ccc(Cn2ncn3c(cc4ccccc43)c2=O)cc1	1	2	35*	0.9	65*
O=c1c2cc3c(cc2[nH]c(=S)n1CCN1CCOCC1)OCO3	-5	-1	36*	1	-6
O=C(OCc1nnc(-c2ccccc2)o1)c1cn(-c2ccccc2)nc1-c1ccccc1	-24	-9	15	1.4	18
O=C(O)C1C2C=CC(C2)C1C(=O)NC1CCN(Cc2ccccc2)CC1 (centres undefined)	-2	-3	3	1.3	-8
C=CCn1c(SCC(=O)c2cc(C)n(CCOC)c2C)nc2sc(C)c(C)c2c1=O	-6	-3	4	1.1	·
c1ccc(-n2ncc3c(N4CCN(CCOc5cccc6ccccc56)CC4)ncnc32)cc1	-12	1	32*	1.5	·
CC(C)c1ccc(C2NC(C(=O)O)CS2)cc1 (centres undefined)	-1	21	4	2*	·
O=c1c2ccccc2nc(SCc2cn3ccsc3n2)n1-c1ccccc1F	-12	4	8	1.5	65*
Cc1cccc(NC(=O)CSc2nnc(-c3cc(C)n(-c4ccccc4)c3C)o2)c1C	-26	-11	15	·	63*
CCCSc1nc(SCC(=O)NCc2ccccc2)c2c3c(sc2n1)COC(C)(CC)C3 (centres undefined)	-12	2	10	1	·
COc1ccc(OC2C(=O)N(Cc3ccc(F)cc3)C2c2ccc(OC)c(OC)c2)cc1 (centres undefined)	-13	-2	40*	1.4	·
CCOc1ccc(N(CC(=O)Nc2ccc(C)c(C)c2)S(=O)(=O)c2c(C)noc2C)cc1	-18	4	25	·	61*
Cn1cccc1/C=N/n1c(-c2ccc(Cl)cc2)n[nH]c1=S	-10	-9	19	1.7	·
Cc1cccc(NC(=O)c2ccc(N(C)C3CCCCC3)c([N+](=O)[O-])c2)n1	-9	-5	16	1.1	·
Cc1ccc(C)c(S(=O)(=O)C(C#N)c2nc3ccccc3nc2N2CCOCC2)c1 (centres undefined)	1	-3	4	1.2	70*
CCn1cc(C(=O)O)c(=O)c2cnc(N3CCNCC3)nc21	·	·	·	·	7
C=CCNCc1cccn1-c1ccccc1	-1	-1	34*	1.1	-11
Cc1cc(OCC(=O)Nn2cnnc2)ccc1Br	-5	-2	-9	1.3	-1
SMILES	E coli WT exp	PostGolgi yeast	PostGolgi ctrl	PLAP activator	tolC growth inh
Cc1ccc(S(=O)(=O)NNC(=O)c2sc3nc(C)cc(C)c3c2-n2cccc2)cc1	12	-5	28	1.7	·
Cn1c(=O)[nH]c(=O)c2c1nc(CN1CCN(c3cccc(Cl)c3)CC1)n2CCc1ccccc1	-13	-2	14	1.3	8
COCCNCC(=O)NC12CC3CC(CC(C3)C1)C2	1	2	8	1.4	-6
Cc1occc1C(=O)Nc1sc2c(c1C(N)=O)CCCCC2	0	0	31*	0.9	1
CC1(C)CCCN(C(=O)c2coc(=O)c(Br)c2)C1	3	6	-1	1.1	-9
CC(C)[C@H](NC(=O)OC(C)(C)C)c1nnc(SCC(=O)Nc2ccc(Br)cc2)o1	3	-1	4	1.5	45
Cc1ccc(S(=O)(=O)c2c(C)nn(C(C)(C)C)c2OC(=O)c2ccc(Br)o2)cc1	-10	50*	17	1.1	2
Cc1cc(N2CCC(C)CC2)c(F)cc1[N+](=O)[O-]	11	18	-6	0.8	·
O=[N+]([O-])c1ccccc1NCCNc1ncc(C(F)(F)F)cc1Cl	3	0	14	1.1	·
CC1CCCCC1n1c(=S)[nH]c2ccccc2c1=O (centres undefined)	-2	7	53*	1	100*
CCCSc1nnc(N2C(=O)CC(c3ccsc3)C3=C2CCCC3=O)s1 (centres undefined)	-13	-3	48*	1	6
CCOc1ccccc1CNC(=O)C1CCN(C(=O)c2sccc2-n2cccc2)CC1	-18	-1	3	1.3	0
C=C(C)COc1ccc(-c2[nH]ncc2-c2ccccc2OC)c(O)c1	26	54*	52*	2.5*	38
Cc1ccc(C)c(N(CC(=O)Nc2cc(Cl)ccc2Oc2ccccc2)S(C)(=O)=O)c1	-8	-4	23	1.1	·
Cc1cc(=O)oc2ccc(OCC(=O)N(Cc3ccc(F)cc3)Cc3ccco3)cc12	-17	-4	44*	1.5	42
O=C(CSc1nnnn1C1CCCCC1)Nc1cccc(NC(=O)c2ccco2)c1	-5	-8	16	0.8	73*
Cc1ccc(-n2c(Cc3ccccc3)nnc2SCC(=O)NNC(=O)Cc2ccccc2)cc1	8	0	-9	2.8*	·
COc1cnc(SCc2c(Cl)cccc2Cl)nc1Cl	-8	17	34*	0.9	·
COc1ccc(-c2nnc(Sc3nc4ccccc4o3)c3ccccc23)cc1	-3	-2	46*	·	·
CCC(C)Oc1ccccc1C1CC(=O)NC2=C1C(=O)CCC2 (centres undefined)	0	2	7	1	-1
CCOC(=O)C(=Cc1ccc(F)cc1)C(=O)OCC	4	4	9	1	·
CCn1c(SCc2ccc(C#N)cc2)nnc1-c1ccc(S(=O)(=O)N2CCCCC2)cc1	-13	11	43*	1.4	31
c1ccc(-c2nc(N3CCCCCC3)nc(-n3ccnc3)n2)cc1	3	62*	72*	1.2	98*
Cn1cc(CN2CCN(c3ccccc3)CC2)c2ccccc21	1	0	-4	1.4	0
CCCCN(CC)CCNc1c(NC2CCN(C(=O)OCC)CC2)c(=O)c1=O	0	-4	36*	1.3	-21
SMILES	E coli WT exp	PostGolgi yeast	PostGolgi ctrl	PLAP activator	tolC growth inh
CCNc1nc(N2CCOCC2)nc(N(c2ccccc2)c2ccccc2)n1	-12	-5	9	1.1	-20
CC(=O)Nc1ccc(S(=O)(=O)n2nc(C)cc2C)cc1	4	2	2	1.3	-16
CCCN1Cc2cccc(C(=O)Nc3ccc(N4CCN(CC)CC4)cc3)c2C1=O	·	·	·	·	-8
O=C(c1noc2c1CCc1ccccc1-2)N1CCCc2ccccc21	-10	8	23	0.9	99*
O=c1oc(-c2ccc(Br)o2)nc2ccccc12	-6	7	7	0.9	·
COC(=O)c1ccc(/C=N/OCC(=O)NC2CCCC(C)C2C)cc1 (centres undefined)	-4	11	40*	0.8	·

Screening data: PubChem, several laboratories
